From ChEMBL document CHEMBL1125560, “Synthesis and physicochemical properties of sulfamate derivatives as topical antiglaucoma agents” (J Med Chem, 1992)

Key:
[1] = Intrinsic solubility of the compound; type: ADME; conditions: read-out: S
How it was run: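 Compound equilibrated 2–4 days in pH 7.4 phosphate buffer in sealed rotating tubes, amount tripled if all dissolved. pH and concentration then measured: solution filtered (0.2 μm), diluted, concentration read by UV spectrum. Intrinsic solubility S0 derived from S = S0(1 + 10^(pKa1−pH) + 10^(pH−pKa2)).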

[2] = Solubility in water at pH 5.0; type: physicochemical
How it was run: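 Not measured directly. Intrinsic solubility S0 comes from equilibrium solubility in pH 7.4 phosphate buffer (2–4 days, UV read-out). Solubility at pH 5 is then calculated as S = S0(1 + 10^(pKa1−pH) + 10^(pH−pKa2)), using the imidazole and sulfonamide pKa values.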

[3] = Compound was evaluated for partition coefficient at pH 7.4 (CHCl3/buffer); conditions: octanol/water
[4] = (§1) Partition coefficient at pH 7.4 between chloroform and water as a measure of lipid solubility.
[5] = system: Oryctolagus cuniculus; experiment: Compound was evaluated for decrease in intraocular pressure (IOP) (mmHg) at 1 hour postdosing to New Zealand white rabbits with 2% solubility; type: functional, Eye
How it was run: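 New Zealand white rabbits, at least six per test, 2–10 experiments. Eyes given one drop of topical anesthetic (proparacaine) before tonometer IOP readings, taken before dosing and at 1 h intervals after. Drug at 2% in 0.5% hydroxyethylcellulose, 50 μL to one eye, vehicle to the other. Value is treated-eye minus control-eye IOP at 1 h, mean.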

[6] = target: Carbonic anhydrase (Bos taurus, UniProt P00921+Q95323+P18915+Q3SZX4); experiment: Bovine erythrocyte carbonic anhydrase inhibitory activity of the compound.
[7] = as §1; type: ADME; conditions: read-out: pKa1
How it was run: (§2)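 Drug dissolved in 0.05 M phosphate buffer, pH 7.4, and shaken with an equal volume of chloroform to equilibrium. Aqueous drug concentration found from carbonic anhydrase inhibitory activity of aqueous samples against a standard curve. Organic concentration obtained by difference. Reported as organic/aqueous concentration ratio.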

[8] = Partition coefficient of the compound at pH 7.4 between chloroform and water as a measure of lipid solubility.; type: ADME; conditions: read-out: pKa2; how it was run: as §2

solubility [1] [µg/mL]	solubility [2] [µg/mL]	Partition coefficient [3]	pKa [4]	IC50 [6] [nM]	pKa [7]	pKa [8]	SMILES	IOP [5] [mmHg]
250	1500	2.2	8.91	69	5.71		Cl.NS(=O)(=O)OCCOc1cccc(-n2ccnc2)c1	2.3
	< 710						CC(=O)Nc1nnc(S(N)(=O)=O)s1.Cl	0
120	1600	5.5		250	6.09	9.22	Cl.NS(=O)(=O)OCCCOc1ccc(-n2ccnc2)cc1	0
470	6300	0.73	8.08	94	6.09		Cc1cn(-c2cccc(OS(N)(=O)=O)c2)cn1.Cl	
11000	38000	0.28	9.05	42	5.4		Cl.NS(=O)(=O)Oc1cccc(-n2ccnc2)c1	1.5
230	1000	0.16	8	120	5.54		Cl.NS(=O)(=O)Oc1ccc(-n2ccnc2)cc1	1.3
1400	114000	1.1		77	6.9	8.99	Cc1nccn1-c1cccc(OCCOS(N)(=O)=O)c1.Cl	1.7
220	4900	4.6	8.96	210	6.34		Cc1cn(-c2cccc(OCCOS(N)(=O)=O)c2)cn1.Cl	
3300	100000	0.18	7.99	50	6.47		Cc1nccn1-c1cccc(OS(N)(=O)=O)c1.Cl	0

SMILES	solubility [1] [µg/mL]	solubility [2] [µg/mL]	Partition coefficient [3]	pKa [4]	IC50 [6] [nM]	pKa [7]	pKa [8]	IOP [5] [mmHg]
Cl.NS(=O)(=O)OCCOc1ccc(-n2ccnc2)cc1	700	7400	1.5	9.05	23	5.98		2.5
